Experimental data pooled from the literature.
Each line is one published result; the experiments were not run side by side.
Cell line: NCI-H322M
Effect on: cell growth or viability

Compound | test | conditions | endpoint | result
COc1ccc(-c2ccc(-c3ccc(C(=N)N)nc3)s2)cc1 | SRB | – | GI50 | 1.59 µM
CCc1n(Cc2ccc3ccccc3n2)cc[n+]1Cc1ccc2ccccc2c1 | SRB | – | TGI | 13.8 µM
O=C1NC(=NCc2cccs2)S/C1=C\c1ccc2ncccc2c1 | – | – | IC50 | > 10 µM
COc1cc(-c2ccc(-c3ccc(C(=N)N)nc3)s2)cc(OC)c1OC | SRB | – | GI50 | 3.23 µM
Cc1cc(C)n(C(=S)[S][Au][PH](CCCCCC[PH]([Au][S]C(=S)n2nc(C)cc2C)(c2ccccc2)c2ccccc2)(c2ccccc2)c2ccccc2)n1 | SRB | – | GI50 | 0.423 µM
COc1ccc(C(=O)/C=C/c2cccnc2)cc1S(N)(=O)=O | SRB | 48 h | GI50 | 12.3 µM
O=C1NCCc2[nH]c(-c3ccncc3)cc21 | – | – | IC50 | > 10 µM
COc1cccc(Oc2ccccc2NC(=O)CNC(=O)c2cccc3ccccc23)c1 | SRB | 48 h | GI50 | 1.29 µM
c1ccc2cc(Cn3cc[n+](Cc4ccc5ccccc5c4)c3)ccc2c1 | SRB | – | TGI | 21.3 µM
COc1ccc(C(=O)/C=C/c2cc3c(cc2Br)OCO3)cc1S(N)(=O)=O | SRB | 48 h | GI50 | 3.8 µM
S=C([S][Au-][P+](CCCCCC[P+]([Au-][S]C(=S)n1cccn1)(c1ccccc1)c1ccccc1)(c1ccccc1)c1ccccc1)n1cccn1 | SRB | – | GI50 | 0.417 µM
CCc1n(Cc2ccc3ccccc3n2)cc[n+]1Cc1ccc2ccccc2n1 | SRB | – | TGI | 41.9 µM
